# A selection: hits, their analogues and other compounds. The true share with any hit is near 1.9%.
# V-ATPase pHluor = regulators of yeast V-ATPase proton pumping, primary screen, pHLuorin cytosolic pH fluorescence; S. cerevisiae; response, % at 10 µM; 350,000 compounds, 0.37% hits; AID 504577, 2011; in the data active = response mostly above about 7.3%, no sharp cut-off; inactive = mostly below about 5.4%; note: actives read high
# Rce1 inh = yeast Rce1p protease inhibitors, primary screen, biochemical, fluorescence, cell-free homogeneous; calls only; yeast membranes, quenched prenylated peptide cleavage fluorescence; AID 2563, 2010; 290,000 compounds, 0.27% hits; CAAX prenyl protease 2 (Saccharomyces cerevisiae (strain ATCC 204508 / S288c)), Q03530;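 active = fall in fluorescence gain of 50% or more versus controls, with final raw signal at or below 3038400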;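 note: plate controls were neutral control wells for no effect and wells lacking membranes for full effect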
# Target sequence (Q03530 whole entry, looked up): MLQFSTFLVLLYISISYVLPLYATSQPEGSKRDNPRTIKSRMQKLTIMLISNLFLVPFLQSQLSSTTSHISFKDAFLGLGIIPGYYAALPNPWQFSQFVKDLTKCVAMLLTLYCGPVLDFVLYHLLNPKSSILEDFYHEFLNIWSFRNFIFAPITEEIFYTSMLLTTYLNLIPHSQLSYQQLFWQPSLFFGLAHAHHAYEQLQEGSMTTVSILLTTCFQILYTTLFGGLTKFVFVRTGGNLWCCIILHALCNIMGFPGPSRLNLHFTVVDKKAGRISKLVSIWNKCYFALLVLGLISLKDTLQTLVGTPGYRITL
# KLK7 zymogen act = proKLK7 zymogen activators, primary screen, biochemical, fluorescence intensity | purified proKLK7, EDANS-DABCYL substrate fluorescence; 100% is mature enzyme control, 0% vehicle | 370,000 compounds, 0.9% hits | Kallikrein-7 (Homo sapiens), P49862 | activation, % at 7 µM | AID 652039, 2013;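 active = activation above the mean of all tested compounds plus 3 SD, computed per campaign excluding outliers beyond control limits, cut at about 13% in these data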
# CR mimetic SO = reduction of superoxide in aged yeast, primary screen, HTS; S. cerevisiae aged cells, superoxide DHE fluorescence; hits give low values; superoxide response (% of plate mean), % at 10 µM; 330,000 compounds, 0.18% hits;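 active = superoxide response under a set limit, about three screen SD below normal, cut at about 65% in these data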;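 note: yeast aged for seven days with compound at 30 °C before DHE staining; 100% = average MFI of all compound-treated wells on the plate with controls excluded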
# T cell modulator = modulators of CD8 T cell-vesicle binding, primary screen, mouse 2C CD8+ T cells, flow cytometry; 330,000 compounds, 0.068% hits; response (vesicle binding), % at 7 µM; 2C CD8+ T cell-vesicle binding; hits give low values;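 active = response, share of CD8 T cells binding vesicles, and their 90th percentile fluorescence all below set limits, cut at about 80% in these data, passing the limit was not always enough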;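 note: values below 100% mean blocked vesicle binding to the CD8+ T cells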
#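 Material: 2C TCR transgenic mouse naive CD8+ T cells, MACS-purified. Also added: QL9-charged Drosophila Ld/ICAM-1/B7-1 vesicles. Timing: binding 1.5 h at 37 °C. Measured by: high-throughput flow cytometry with anti-B7-1 and anti-CD8 staining. Read-out: percent CD8+ FL2 mean versus row control. Controls: Unloaded micro-vesicles (low), QL9 vesicles with 0.7% DMSO (high).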
# MIN6 prolif-1 = inducers of MIN6 beta-cell proliferation, primary screen, ATP luminescence, uHTS | 330,000 compounds, 0.29% hits | AID 2380, 2010 | proliferation, % at 10 µM | MIN6 cells proliferation, ATPlite luminescence, 48 h; cells starved in 0.2% serum; 100% = growth in 10% serum;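 active = compounds whose signal lies at least 3.5 SD above the mean of all wells on their plate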;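 note: 0% = DMSO-treated cells in low-serum medium and 100% = 10% serum control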
# MIN6 prolif-2 = inducers of beta-cell proliferation in MIN6, confirmation, MIN6 cells, mouse. shares compounds with MIN6 prolif-1. ATPlite luminescence, 48 h; cells kept in 0.2% serum; scaled between 0.2% and 10% serum. proliferation increase, % at 50 µM. 920 tested, under 10 active;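 active = proliferation increase above 40% at any of the four tested concentrations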
# Active calls of the source: *; i = inactive; . = not tested or not shown.
SMILES,V-ATPase pHluor,Rce1 inh,KLK7 zymogen act,CR mimetic SO,T cell modulator,MIN6 prolif-1,MIN6 prolif-2
COCc1[nH]nc2c1C(c1ccc(F)cc1)N(c1ccc(OC)cc1)C2=O (configuration not stated),.,.,0,.,.,.,.
O=C(NC1CCCCCC1)C1CCN(S(=O)(=O)c2ccc(F)cc2)CC1,-1,i,0,108,258,6.5*,1
Cc1ccccc1OC(=O)c1cccc(S(=O)(=O)N2CCN(C)CC2)c1,1,.,0,84,488,2,.
CC(C)[C@H](NC(=O)c1ccc(Cl)cc1)C(=O)Nc1cccc(S(=O)(=O)N2CCOCC2)c1,-1,.,1,.,.,.,.
O=S1(=O)N[C@H](Cc2ccccc2)COc2cccc(F)c21,.,.,-1,.,.,.,.
CC1Oc2ccccc2N(CC(=O)N(Cc2ccccc2)Cc2ccccn2)C1=O (configuration not stated),0,i,0,103,285,10*,-1
CC(=O)Nc1cc(C(=O)N(C)Cc2ccccc2)ccc1S(=O)(=O)c1ccc(C)cc1,2,i,-1,95,211,13*,-3
Cc1ccc(/C=N/NC(=O)CSc2nc3ccccc3s2)o1,-1,i,0,105,0,0.0*,2
CCOC(=O)[C@@]12CCCC=C1N(CCc1ccc(Cl)cc1)C(=O)[C@H]2CC(=O)NCc1ccc(OC)c(OC)c1,.,.,0,.,.,.,.
CCOc1ccc(C(=O)NCC(=O)OCCCC(=O)c2ccc(F)cc2)cc1OCC,-2,.,1,96,269,14*,-2
COCC(=O)N/N=C/c1ccc(Sc2nc3ccccc3s2)o1,-4,i,0,92,299,-5,.
COc1cc(S(=O)(=O)NC2CCCCC2C)ccc1-n1cnnn1 (configuration not stated),1,i,0,99,244,7.6*,-4
Cc1ccccc1C(=O)NC1CCCCN(Cc2cccc(C(F)(F)F)c2)C1=O (configuration not stated),.,.,0,.,.,.,.
CC1CCCCC1NS(=O)(=O)c1ccc(-n2cnnn2)cc1 (configuration not stated),-3,i,-1,96,343,0,.
COC(=O)c1ccsc1NC(=O)c1ccco1,-1,i,0,95,366,11*,6
Cn1c(SCC(=O)c2ccc3c(c2)OCO3)nnc1C1COc2ccccc2O1 (configuration not stated),4,i,0,111,450,-5,.
C=CCOn1c(C)c(C(C)=O)c2c3no[n+]([O-])c3ccc21,2,i,-1,102,483,7.6*,4
Cc1ccc(-c2nn3c(C)nnc3s2)cc1NC(=O)COc1ccc(Cl)cc1,2,i,0,117,191,10.0*,-2
Cn1cccc1C(=O)N1CCN(S(=O)(=O)c2ccc([N+](=O)[O-])cc2)CC1,.,.,0,.,.,.,.
Cn1c(SCC(=O)c2ccccc2)nnc1C1COc2ccccc2O1 (configuration not stated),1,i,0,118,162,5.6*,0
CCOC(=O)CC[C@@]1(C(=O)OCC)C[C@@H](CC(=O)NCCCOC)C(=O)N2CCCC=C21,.,.,0,.,.,.,.
CC1(C)CN2C(=O)c3ccccc3C2(C)S1 (configuration not stated),-1,i,0,90,158,8.0*,0
CC(=O)Nc1cc(C(=O)N2CCCC2)ccc1S(=O)(=O)c1ccc(C)cc1,-3,i,-1,84,216,-1,.
Nc1nc2c(ncn2[C@@H]2O[C@H](CNS(=O)(=O)N3CCCC3)[C@@H](O)[C@H]2O)c(=O)[nH]1,.,.,1,.,.,.,.
CCn1nc(NC(=O)c2cccs2)c2cc3ccccc3nc21,2,i,1,98,409,8.2*,-6

# Compound activity deposited in PubChem BioAssay by several laboratories.
